Test results as given in ChEMBL document CHEMBL1777690, “Synthesis and SAR studies of novel 2-(6-aminomethylaryl-2-aryl-4-oxo-quinazolin-3(4H)-yl)acetamide vasopressin V1b receptor antagonists” (Bioorg Med Chem Lett, 2011).
Active and inactive are the calls of the source. The rule behind the calls is not given here.

test system: Rattus norvegicus; assay: Reduction in desmopressin-induced ACTH release in rat hyphalamic-pituitary-adrenal hyperactivity model at 10 mg/kg, po; assay type: functional, organism-based; set-up: dose 10 mg/kg; details: not given
In short: (§1)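 Rats dosed orally with compound or vehicle (5% mulgofen in saline) at T=0. CRH (0.3 µg/kg) or PBS given iv via jugular catheter at T+100 min. dDAVP (0.5 mg/kg) or PBS given iv at T+120 min. 0.5 ml blood taken at T+130 min, kept on ice, centrifuged at 4 °C, plasma stored at -40 °C. ACTH measured by ELISA, drug level by mass spectrometry.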

Row | SMILES | inhibition
1 | COc1cc(-c2nc3ccc(-c4cccc(CN(C)C)c4)cc3c(=O)n2CC(=O)NC(C)C)ccc1F | Active

test system: not listed separately; assay: Oral bioavailability in Wistar rat at 5 mg/kg, po; assay type: ADME, organism-based; details: in vivo
In short: (§2)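 Male Wistar rats. iv dose 1 mg/kg in 10% (v/v) DMA in water. po dose 5 mg/kg in 5% (v/v) mulgofen in saline. Oral AUC reported as AUCt, iv AUC as AUCinf. Values given as mean ± spread.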

Row | bioavailability | SMILES
2 | 45% | COc1cc(-c2nc3ccc(-c4cccc(CN(C)C)c4)cc3c(=O)n2CC(=O)NC(C)C)ccc1F

organism: Homo sapiens; assay: Selectivity ratio for human vasopressin V1b receptor over human oxytocin receptor; details: not given

Row | fold change (FC) | SMILES
3 | > 10000 | COc1cc(-c2nc3ccc(-c4cccc(CN(C)C)c4)cc3c(=O)n2CC(=O)NC(C)C)ccc1F

biological target: T1, Vasopressin V1b receptor (Homo sapiens, UniProt P47901); assay: Displacement of [3H]AVP from human vasopressin V1b receptor expressed in CHO cells co-expressing VIP-luciferase by scintillation counting-based whole cell binding assay; details: not given
T1 sequence (P47901 whole entry): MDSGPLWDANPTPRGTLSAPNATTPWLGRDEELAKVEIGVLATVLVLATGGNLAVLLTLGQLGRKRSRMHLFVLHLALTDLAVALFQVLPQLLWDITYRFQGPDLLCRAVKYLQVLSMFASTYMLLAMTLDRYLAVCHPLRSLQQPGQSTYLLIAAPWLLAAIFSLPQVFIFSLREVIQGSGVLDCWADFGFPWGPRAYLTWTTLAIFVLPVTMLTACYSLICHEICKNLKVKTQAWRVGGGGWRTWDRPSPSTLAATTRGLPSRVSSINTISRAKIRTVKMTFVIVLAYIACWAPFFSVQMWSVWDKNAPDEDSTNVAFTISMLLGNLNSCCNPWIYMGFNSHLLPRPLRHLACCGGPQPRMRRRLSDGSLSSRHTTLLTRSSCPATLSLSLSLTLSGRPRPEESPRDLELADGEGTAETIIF
In short: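 Whole-cell binding in CHO cells stably expressing human V1b (VIP-luciferase line), grown at 37 °C, 5% CO2 in DMEM/F12 with 10% FBS and 0.4 mg/mL G418. Seeded at 30,000 cells, cultured overnight, washed with PBS. Serially diluted compound with 5 nM [3H]-AVP (final) in PBS, 10 mM MgCl2, 0.1% BSA, 1% DMSO, 30 min at room temperature. Wells washed, dried, scintillation counted.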

Row | IC50 | SMILES
4 | 610 nM | COc1ccccc1-c1nc2ccc(-c3cccc(CN4CCC4)c3)cc2c(=O)n1CC(=O)NC(C)C
5 | 642 nM | COCCNCc1cccc(-c2ccc3nc(-c4ccccc4)n(CC(=O)NCC4CC4)c(=O)c3c2)c1
6 | 60 nM | CC(C)NC(=O)Cn1c(-c2cccc(Cl)c2)nc2ccc(-c3cccc(CN4CCC4)c3)cc2c1=O
7 | 397 nM | CC(C)NC(=O)Cn1c(-c2ccccc2)nc2ccc(-c3cccc(CN4CCC4)c3)cc2c1=O
8 | 314 nM | CN(C)Cc1cccc(-c2ccc3nc(-c4ccccc4)n(CC(=O)NCC4CC4)c(=O)c3c2)c1
9 | 19 nM | CC(C)NC(=O)Cn1c(-c2cccc(Cl)c2)nc2ccc(-c3cccc(CN(C)C)c3)cc2c1=O
10 | 52 nM | COc1cccc(-c2nc3ccc(-c4cc(CN(C)C)ccn4)cc3c(=O)n2CC(=O)NC(C)C)c1
11 | > 20000 nM | O=C(Cn1c(-c2ccccc2)nc2ccc(-c3ccccc3CN3CCCCC3)cc2c1=O)NCC1CC1
12 | 2 nM | COc1cccc(-c2nc3ccc(-c4cccc(CN5CCCCC5)c4)cc3c(=O)n2CC(=O)NC(C)C)c1
13 | 1200 nM | NCc1cccc(-c2ccc3nc(-c4ccccc4)n(CC(=O)NCC4CC4)c(=O)c3c2)c1
14 | 9 nM | COc1cccc(-c2nc3ccc(-c4cccc(CN(C)C)c4)cc3c(=O)n2CC(=O)NC(C)C)c1
15 | 275 nM | O=C(Cn1c(-c2ccccc2)nc2ccc(-c3cccc(CN4CCC4)c3)cc2c1=O)NCC1CC1
16 | 1040 nM | CC(C)CNC(=O)Cn1c(-c2ccccc2)nc2ccc(-c3cccc(CN4CCC4)c3)cc2c1=O
17 | 2350 nM | CCCNC(=O)Cn1c(-c2ccccc2)nc2ccc(-c3cccc(CN4CCC4)c3)cc2c1=O
18 | 540 nM | CCN(CC)Cc1cccc(-c2ccc3nc(-c4ccccc4)n(CC(=O)NCC4CC4)c(=O)c3c2)c1
19 | 60 nM | O=C(Cn1c(-c2ccccc2)nc2ccc(-c3cccc(CN4CCCCC4)c3)cc2c1=O)NCC1CC1
20 | 187 nM | CC(C)(C)NC(=O)Cn1c(-c2ccccc2)nc2ccc(-c3cccc(CN4CCC4)c3)cc2c1=O

Row | IC50 | SMILES
21 | 700 nM | COc1cccc(-c2nc3ccc(-c4ccc(CN(C)C)o4)cc3c(=O)n2CC(=O)NC(C)C)c1
22 | 9 nM | CC(C)NC(=O)Cn1c(-c2cccc(Cl)c2)nc2ccc(-c3cccc(CN4CCCCC4)c3)cc2c1=O
23 | 500 nM | COc1cccc(-c2nc3ccc(-c4ccc(CN(C)C)s4)cc3c(=O)n2CC(=O)NC(C)C)c1
24 | 37 nM | COc1cccc(-c2nc3ccc(-c4cccc(CN(C)C)n4)cc3c(=O)n2CC(=O)NC(C)C)c1
25 | 79 nM | O=C(Cn1c(-c2ccccc2)nc2ccc(-c3cccc(CN4CCOCC4)c3)cc2c1=O)NCC1CC1
26 | 388 nM | O=C(Cn1c(-c2ccccc2)nc2ccc(-c3cccc(CN4CCCC4)c3)cc2c1=O)NCC1CC1
27 | > 20000 nM | O=C(Cn1c(-c2ccccc2)nc2ccc(-c3ccccc3CN3CCOCC3)cc2c1=O)NCC1CC1
28 | > 20000 nM | O=C(Cn1c(-c2ccccc2)nc2ccc(-c3ccc(CN4CCOCC4)cc3)cc2c1=O)NCC1CC1
29 | 46 nM | COc1cccc(-c2nc3ccc(-c4cccc(CN5CCC5)c4)cc3c(=O)n2CC(=O)NC(C)C)c1
30 | 238 nM | O=C(Cn1c(-c2ccccc2)nc2ccc(-c3cccc(CN4CCC4)c3)cc2c1=O)NC1CCCC1
31 | 7 nM | COc1cccc(-c2nc3ccc(-c4cc(CN(C)C)ccc4F)cc3c(=O)n2CC(=O)NC(C)C)c1
32 | 2550 nM | O=C(Cn1c(-c2ccccc2)nc2ccc(-c3cccc(CN4CCC4)c3)cc2c1=O)NC1CC1
33 | 1 nM | COc1cc(-c2nc3ccc(-c4cccc(CN(C)C)c4)cc3c(=O)n2CC(=O)NC(C)C)ccc1F
34 | 320 nM | CNCc1cccc(-c2ccc3nc(-c4ccccc4)n(CC(=O)NCC4CC4)c(=O)c3c2)c1
35 | > 20000 nM | O=C(Cn1c(-c2ccccc2)nc2ccc(-c3ccc(CN4CCCCC4)cc3)cc2c1=O)NCC1CC1
36 | 77 nM | COc1cccc(-c2nc3ccc(-c4cncc(CN(C)C)c4)cc3c(=O)n2CC(=O)NC(C)C)c1

biological target: T2, Vasopressin V1b receptor (Homo sapiens) (UniProt P47901); assay: Antagonist activity at human vasopressin V1b receptor expressed CHO cells co-expressing VIP-luciferase assessed as reporter gene linked AVP-mediated intracellular calcium mobilization; assay type: functional, cell-based; details: not given
T2 sequence (whole entry): T1 sequence (P47901 whole entry)

Row | Activity | SMILES
37 | Active | COc1cc(-c2nc3ccc(-c4cccc(CN(C)C)c4)cc3c(=O)n2CC(=O)NC(C)C)ccc1F

test system: not listed separately; assay: Volume of distribution at steady state in Wistar rat at 1 mg/kg, iv; assay type: ADME, organism-based; set-up: dose 1 mg/kg, route intravenous; details: in vivo, read-out: Vdss; in short: as §2

Row | Vd | SMILES
38 | 4.85 L/kg | COc1cc(-c2nc3ccc(-c4cccc(CN(C)C)c4)cc3c(=O)n2CC(=O)NC(C)C)ccc1F

test system: not listed separately; assay: Apparent permeability of the compound from apical to basolateral side in human Caco2 cell membrane; details: Caco-2

Row | Papp A→B | SMILES
39 | 12.1 ×10⁻⁶ cm/s | COc1cccc(-c2nc3ccc(-c4cc(CN(C)C)ccc4F)cc3c(=O)n2CC(=O)NC(C)C)c1
40 | 6.8 ×10⁻⁶ cm/s | COc1cc(-c2nc3ccc(-c4cccc(CN(C)C)c4)cc3c(=O)n2CC(=O)NC(C)C)ccc1F

test system: not listed separately; assay: AUCt in Wistar rat at 5 mg/kg, po; assay type: ADME, organism-based; set-up: dose 5 mg/kg, route oral; details: plasma; in short: as §2

Row | AUC(0-t) | SMILES
41 | 930 ng·h/mL | COc1cc(-c2nc3ccc(-c4cccc(CN(C)C)c4)cc3c(=O)n2CC(=O)NC(C)C)ccc1F

test system: not listed separately; assay: Inhibition of human Cytochrome P450; assay type: ADME; details: not given

Row | IC50 | SMILES
42 | > 17000 nM | COc1cc(-c2nc3ccc(-c4cccc(CN(C)C)c4)cc3c(=O)n2CC(=O)NC(C)C)ccc1F

test system: not listed separately; assay: Intrinsic clearance in human liver microsomes; details: not given

Row | microsomal CLint | SMILES
43 | 45 µL/min/mg | COc1cccc(-c2nc3ccc(-c4cccc(CN(C)C)c4)cc3c(=O)n2CC(=O)NC(C)C)c1
44 | 58 µL/min/mg | COc1cccc(-c2nc3ccc(-c4cc(CN(C)C)ccc4F)cc3c(=O)n2CC(=O)NC(C)C)c1
45 | < 12 µL/min/mg | COc1cc(-c2nc3ccc(-c4cccc(CN(C)C)c4)cc3c(=O)n2CC(=O)NC(C)C)ccc1F

test system: not listed separately; assay: Apparent permeability of the compound from basolateral to apical side in human Caco2 cell membrane; assay type: ADME, cell-based; details: Caco-2

Row | Papp B→A | SMILES
46 | 23.3 ×10⁻⁶ cm/s | COc1cccc(-c2nc3ccc(-c4cc(CN(C)C)ccc4F)cc3c(=O)n2CC(=O)NC(C)C)c1
47 | 9.1 ×10⁻⁶ cm/s | COc1cc(-c2nc3ccc(-c4cccc(CN(C)C)c4)cc3c(=O)n2CC(=O)NC(C)C)ccc1F

test system: not listed separately; assay: Elimination half life in Wistar rat at 1 mg/kg, iv; assay type: ADME, organism-based; set-up: dose 1 mg/kg, route intravenous; details: in vivo, read-out: beta t1/2 (converted); in short: as §2

Row | half-life | SMILES
48 | 1.61 h | COc1cc(-c2nc3ccc(-c4cccc(CN(C)C)c4)cc3c(=O)n2CC(=O)NC(C)C)ccc1F

organism: Homo sapiens; assay: Selectivity ratio for human vasopressin V1b receptor over human vasopressin V1a receptor; details: not given

Row | fold change (FC) | SMILES
49 | > 10000 | COc1cc(-c2nc3ccc(-c4cccc(CN(C)C)c4)cc3c(=O)n2CC(=O)NC(C)C)ccc1F

test system: not listed separately; assay: AUC (infinity) in Wistar rat at 1 mg/kg, iv; assay type: ADME, organism-based; set-up: time infinity, dose 1 mg/kg, route intravenous; details: plasma
In short: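 Male Wistar rats given a single intravenous dose of 1 mg/kg in 10% (v/v) DMA in water. AUC taken to infinity from plasma concentrations. Value reported as mean ± variability.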

Row | AUC(0-inf) | SMILES
50 | 441 ng·h/mL | COc1cc(-c2nc3ccc(-c4cccc(CN(C)C)c4)cc3c(=O)n2CC(=O)NC(C)C)ccc1F

test system: not listed separately; assay: Clearance in Wistar rat at 1 mg/kg, iv; assay type: ADME, organism-based; set-up: dose 1 mg/kg, route intravenous; details: in vivo; in short: as §2

Row | clearance | SMILES
51 | 40.2 mL/min/kg | COc1cc(-c2nc3ccc(-c4cccc(CN(C)C)c4)cc3c(=O)n2CC(=O)NC(C)C)ccc1F

organism: Homo sapiens; assay: Selectivity ratio for human vasopressin V1b receptor over human vasopressin V2 receptor; details: not given

Row | fold change (FC) | SMILES
52 | > 10000 | COc1cc(-c2nc3ccc(-c4cccc(CN(C)C)c4)cc3c(=O)n2CC(=O)NC(C)C)ccc1F

test system: Rattus norvegicus; assay: Reduction in desmopressin/CRH-induced ACTH release in po dosed rat hyphalamic-pituitary-adrenal hyperactivity model; assay type: functional, organism-based; details: not given; in short: as §1

Row | SMILES | inhibition
53 | COc1cc(-c2nc3ccc(-c4cccc(CN(C)C)c4)cc3c(=O)n2CC(=O)NC(C)C)ccc1F | Dose-dependent effect
